According to ChEMBL document CHEMBL4304792, “Cinnamonitrile Adjuvants Restore Susceptibility to β-Lactams against Methicillin-Resistant Staphylococcus aureus” (ACS Med Chem Lett, 2019):
In brackets after ≈: the same amount, converted by molar mass. Activity calls are given as the source filed them. The rule behind the calls is not given here.

Experiments:
[1] = system: Staphylococcus aureus; assay: Potentiation of oxacillin induced antibacterial activity against Staphylococcus aureus NRS119 assessed as oxacillin MIC at 8 uM measured after 16 to 20 hrs in presence of 2% NaCl by microdilution broth method (reference value: 256 mg/L); format: functional
[2] = system: Staphylococcus aureus; assay: Potentiation of oxacillin induced antibacterial activity against Staphylococcus aureus MW2 NRS123 assessed as oxacillin MIC at 8 uM measured after 16 to 20 hrs in presence of 2% NaCl by microdilution broth method (reference value: 16 mg/L); format: functional
[3] = system: Staphylococcus aureus; assay: Antibacterial activity against Staphylococcus aureus MW2 NRS123 measured after 16 to 20 hrs in presence of 2% NaCl by microdilution broth method; format: functional
[4] = system: Staphylococcus aureus; assay: Potentiation of oxacillin induced antibacterial activity against Staphylococcus aureus NRS119 assessed as oxacillin MIC at 16 uM measured after 16 to 20 hrs in presence of 2% NaCl by microdilution broth method (reference value: 256 mg/L); format: functional
[5] = system: Staphylococcus aureus; assay: Potentiation of oxacillin induced antibacterial activity against Staphylococcus aureus NRS70 assessed as oxacillin MIC at 8 uM measured after 16 to 20 hrs in presence of 2% NaCl by microdilution broth method (reference value: 64 mg/L); format: functional
[6] = system: Staphylococcus aureus; assay: Antibacterial activity against Staphylococcus aureus USA200-NRS383 measured after 16 to 20 hrs in presence of 2% NaCl by microdilution broth method; format: functional
[7] = system: Staphylococcus aureus; assay: Antibacterial activity against Staphylococcus aureus MRSA252 measured after 16 to 20 hrs in presence of 2% NaCl by microdilution broth method; format: functional
[8] = system: Staphylococcus aureus; assay: Antibacterial activity against Staphylococcus aureus NRS70 measured after 16 to 20 hrs in absence of 2% NaCl by microdilution broth method
[9] = system: Staphylococcus aureus; assay: Potentiation of oxacillin induced antibacterial activity against methicillin susceptible Staphylococcus aureus NRS11 assessed as reduction in oxacillin MIC at 20 uM measured after 16 to 20 hrs in presence of 2% NaCl by microdilution broth method; format: functional
In short: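 Oxacillin MIC was measured against methicillin-susceptible strains with the adjuvant fixed at 20 μM. Potentiation was expressed as fold reduction of the oxacillin MIC relative to oxacillin alone.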

[10] = system: Staphylococcus aureus; assay: Potentiation of oxacillin induced antibacterial activity against Staphylococcus aureus USA100-NRS382 assessed as oxacillin MIC at 20 uM measured after 16 to 20 hrs in presence of 2% NaCl by microdilution broth method (reference value: 64 mg/L); format: functional
[11] = system: Staphylococcus aureus; assay: (§1) Inhibition of C-terminal His-tagged Staphylococcus aureus NCTC8325 RsbW expressed in Escherichia coli BL21 star (DE3) assessed as decrease in phosphorylation at 100 uM using RsbV as substrate measured after 20 mins in presence of [33P] gammaATP by SDS-PAGE
[12] = system: Staphylococcus aureus; assay: as §1, with “recombinant […] N-terminal Stre-tagged” for “C-terminal His-tagged”, “STK1 domain (1 to 348 residues)” for “RsbW”, “MBP” for “RsbV”
[13] = system: Staphylococcus aureus; assay: Synergistic antibacterial activity against methicillin resistant Staphylococcus aureus Mu50 NRS1 assessed as fractional inhibitory concentration index in presence of oxacillin by checkerboard assay; format: functional
In short: (§2)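 Checkerboard combinations of the adjuvant with oxacillin were tested against MRSA strains NRS1, NRS70 and NRS384. The fractional inhibitory concentration index (FICI) was derived from the combination MICs, and each interaction was classed as synergistic or indifferent (additive).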

[14] = system: Staphylococcus aureus; assay: Inhibition of recombinant full length N-terminal Stre-tagged Staphylococcus aureus NCTC8325 STK1 expressed in Escherichia coli BL21 star (DE3) assessed as decrease in phosphorylation at 100 uM using MBP as substrate measured after 20 mins [33P] gammaATP by SDS-PAGE
[15] = system: Staphylococcus aureus; assay: Synergistic antibacterial activity against methicillin resistant Staphylococcus aureus NRS70 assessed as fractional inhibitory concentration index in presence of oxacillin by checkerboard assay; format: functional; in short: as §2
[16] = system: Staphylococcus aureus; assay: Inhibition of N-terminal His-tagged Staphylococcus aureus capA1ct/B2 expressed in Escherichia coli BL21 star (DE3) assessed as decrease in phosphorylation at 100 uM using MBP as substrate measured after 20 mins in presence of [33P] gammaATP by SDS-PAGE
[17] = system: Staphylococcus aureus; assay: Inhibition of N-terminal His-tagged Staphylococcus aureus NCTC8325 RsbV expressed in Escherichia coli BL21 star (DE3) assessed as decrease in phosphorylation at 100 uM measured after 20 mins in presence of [33P] gammaATP by SDS-PAGE
[18] = system: Staphylococcus aureus; assay: Synergistic antibacterial activity against methicillin resistant Staphylococcus aureus NRS384 assessed as fractional inhibitory concentration index in presence of oxacillin by checkerboard assay; format: functional; in short: as §2

SMILES | MIC [1] [µg/mL] | MIC [2] [µg/mL] | MIC [3] [µg/mL] | MIC [4] [µg/mL] | MIC [5] [µg/mL] | MIC [6] [µg/mL] | MIC [7] [µg/mL] | MIC [8] [µg/mL] | MIC [10] [µg/mL] | fold change (FC) [9] | inhibition [11] | inhibition [12] | fractional inhibitory concentration index (FICI) [13] | inhibition [14] | fractional inhibitory concentration index (FICI) [15] | inhibition [16] | inhibition [17] | fractional inhibitory concentration index (FICI) [18]
CS(=O)(=O)/C(C#N)=C/c1cc(-c2ccc(Cl)c(Cl)c2)ccc1F | 32 | 1 | 16 | 0.5 | 16 | 16 | 16 | 16 (≈ 43.2 µM) | 1 | 2 - 10 | – | – | – | – | – | – | – | –
CS(=O)(=O)/C(C#N)=C/c1cc(Cc2ccc(Cl)c(Cl)c2)ccc1OC(F)(F)F | 0.06 | 0.5 | ≥ 64 | 0.03 | 0.25 | 32 | 8 | 8 (≈ 17.8 µM) | ≤ 0.03 | 2 - 10 | inactive | inactive | 0.28 | inactive | 0.28 | inactive | inactive | 0.38

More lines, in order of falling MIC [1], values ahead:

MIC [1] [µg/mL] | MIC [2] [µg/mL] | MIC [3] [µg/mL] | MIC [4] [µg/mL] | MIC [5] [µg/mL] | MIC [6] [µg/mL] | MIC [7] [µg/mL] | MIC [8] [µg/mL] | MIC [10] [µg/mL] | SMILES | fold change (FC) [9] | inhibition [11] | inhibition [12] | fractional inhibitory concentration index (FICI) [13] | inhibition [14] | fractional inhibitory concentration index (FICI) [15] | inhibition [16] | inhibition [17] | fractional inhibitory concentration index (FICI) [18]
16 | 0.5 | 16 | 0.5 | 4 | 16 | 16 | 16 (≈ 35.8 µM) | 0.12 | N#C/C(=C\c1cc(Cc2ccc(Cl)c(Cl)c2)ccc1F)S(=O)(=O)c1ccccn1 | 2 - 10 | – | – | – | – | – | – | – | –
4 | ≥ 16 | 16 | 1 | 64 | 16 | 16 | 8 (≈ 19.9 µM) | ≤ 0.03 | CS(=O)(=O)/C(C#N)=C/c1c(F)ccc(Cc2ccc(Cl)c(Cl)c2)c1F | 2 - 10 | – | – | – | – | – | – | – | –
0.5 | 4 | ≥ 64 | 1 | 8 | ≥ 64 | 32 | 8 (≈ 20.8 µM) | 0.25 | CS(=O)(=O)/C(C#N)=C/c1cc(Cc2ccc(Cl)c(Cl)c2)ccc1F | 2 - 10 | – | – | – | – | – | – | – | –
